We go through 13 compounds from PubChem BioAssay.

Active and inactive are the calls of the source.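 How the source made its calls, unless noted: active means fluorescence slope higher than the sample average by over 3 SD (cut at about -0.22 in these data, passing the limit was not always enough); inactive means the rest.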

Assay [1] can be described thus: inhibitors of TNFa-induced NFkB p65 translocation, primary screen, imaging, HUVEC, MLSMR starter and 10KST1 sets (AID 438;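 active means inhibition above 20% together with a positive visual image hit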;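 further: compound added about 3h40 before a 20 min TNFalpha stimulation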;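 on inhibition: signal is the nuclear over cytoplasmic p65 intensity ratio per well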). To be noted: HUVEC TNFa-induced p65 nuclear translocation; cell count: measured here: nuclei count (cytotoxicity indicator), at 2.08 µM; inhibition: at 2 µM, stronger effect = higher value, 0% TNFa-plus-vehicle, 100% no-TNFa wells.
The nature of assay [2]: endothelial E-selectin expression blockers – imaging, HUVEC, immunofluorescence, MLSMR starter and 10KST1 sets, primary screen (AID 487;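 active means visually confirmed hit in the image check and inhibition above 20%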;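 on inhibition: signal is fraction of cell area covered by stained E-selectin grains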;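 on nuclei count: 100% = median nuclei count of all wells on the same plate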). To be noted: HUVEC TNFalpha-induced E-selectin immunofluorescence imaging, at 2 µM; inhibition: stronger effect = higher value; nuclei count: measured here: cell number, toxicity.
The nature of assay [3]: Primary imaging screen for DUSP6 inhibitors that restore phospho-Erk in transfected HeLa cells, chemical complementation (AID 609;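 active means compounds giving at least 50% inhibition in the cell-based MKP-3 phosphatase rescue imaging test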;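 on inhibition: phospho-Erk level distribution per well compared with pooled transfected vehicle control wells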). To be noted: HeLa MKP-3 transfected, phospho-Erk imaging KS statistic, at 10 µM, cells stimulated with TPA for 15 min.
The target of assay [4] is Dual specificity protein phosphatase 6 (Homo sapiens) (UniProt Q16828). Described as above. To be noted: HeLa MKP-3 transfected, phospho-Erk imaging KS statistic; at 10 µM; stronger effect = higher value; cells stimulated with TPA for 15 min.
Dual specificity protein phosphatase 6 (Homo sapiens), sequence (Q16828 whole entry, looked up): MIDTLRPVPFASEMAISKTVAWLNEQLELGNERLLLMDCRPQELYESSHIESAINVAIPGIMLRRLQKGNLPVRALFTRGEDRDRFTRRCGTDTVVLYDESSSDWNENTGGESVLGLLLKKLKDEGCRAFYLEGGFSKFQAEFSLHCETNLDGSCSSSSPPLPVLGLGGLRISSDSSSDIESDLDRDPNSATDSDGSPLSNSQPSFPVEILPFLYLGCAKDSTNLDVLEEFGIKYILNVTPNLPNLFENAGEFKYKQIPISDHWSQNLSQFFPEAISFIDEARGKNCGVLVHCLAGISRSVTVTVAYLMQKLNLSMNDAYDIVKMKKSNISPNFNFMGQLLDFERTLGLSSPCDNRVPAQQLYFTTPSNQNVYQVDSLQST
For assay [5], the target named is Voltage-gated potassium channel subunit beta-2 (Rattus norvegicus) (UniProt P62483). The assay can be described thus: inhibitors of rat Kvbeta2 reductase activity – biochemical, NADPH fluorescence, primary screen (AID 622).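 Further: slope of raw intensity against log time taken from 70 to 1610 s.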 To be noted: recombinant KvBeta, 4-cyanobenzaldehyde reduction, at 10 µM, stronger effect = higher value.
Voltage-gated potassium channel subunit beta-2 (Rattus norvegicus), sequence (P62483 whole entry, looked up): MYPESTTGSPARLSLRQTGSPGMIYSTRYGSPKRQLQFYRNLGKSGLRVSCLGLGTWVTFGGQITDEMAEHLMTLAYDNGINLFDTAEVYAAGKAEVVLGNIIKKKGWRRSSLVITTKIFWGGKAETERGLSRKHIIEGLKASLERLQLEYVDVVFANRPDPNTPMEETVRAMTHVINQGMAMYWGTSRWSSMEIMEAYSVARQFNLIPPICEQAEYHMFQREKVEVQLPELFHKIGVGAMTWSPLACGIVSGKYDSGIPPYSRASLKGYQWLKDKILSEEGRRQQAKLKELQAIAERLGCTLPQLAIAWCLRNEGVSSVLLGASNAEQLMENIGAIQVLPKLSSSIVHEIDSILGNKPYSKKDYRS
Assay [6] shares this target. In words: enhancers of rat Kvbeta2 NADPH turnover – biochemical, NADPH fluorescence, primary screen (AID 623;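 active means NADPH fluorescence slope more negative than the mean of all samples by about 3 SD, 99.7% confidence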;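 further: fluorescence intensity change per second fitted from 20 to 320 s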). To be noted: Recombinant KvBeta, NADPH fluorescence decrease slope, 10 min; at 10 µM; stronger effect = lower value.
The target of assay [7] is Muscarinic acetylcholine receptor M4 (Homo sapiens) (UniProt P08173). In words: M4-linked GIRK flux change, two-sided – cell-based, HEK293 M4/GIRK, thallium flux, BTC-AM, M4 allosteric agonist project, primary screen (AID 625;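 active means fluorescence slope after compound addition differing from the mean of all tested samples at 99.7% confidence, mostly higher but some lower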;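 further: thallium influx through GIRK channels coupled to M4 in HEK293 cells with BTC-AM dye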). Conditions: at 10 µM, actives lie on both sides. In short, it runs like this: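 Material: HEK293 cells with M4 receptor and GIRK channels; Times: cells overnight at 37 °C, BTC-AM loading 1 h, reads 2 min total; Technique: kinetic BTC-AM fluorescence sampled at 1 Hz, 10 s pre-addition baseline; Read-out basis: slope over 15–24 s of trace normalized to starting intensity; Controls: carbachol positive, DMSO negative.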
Muscarinic acetylcholine receptor M4 (Homo sapiens), sequence (P08173 whole entry, looked up): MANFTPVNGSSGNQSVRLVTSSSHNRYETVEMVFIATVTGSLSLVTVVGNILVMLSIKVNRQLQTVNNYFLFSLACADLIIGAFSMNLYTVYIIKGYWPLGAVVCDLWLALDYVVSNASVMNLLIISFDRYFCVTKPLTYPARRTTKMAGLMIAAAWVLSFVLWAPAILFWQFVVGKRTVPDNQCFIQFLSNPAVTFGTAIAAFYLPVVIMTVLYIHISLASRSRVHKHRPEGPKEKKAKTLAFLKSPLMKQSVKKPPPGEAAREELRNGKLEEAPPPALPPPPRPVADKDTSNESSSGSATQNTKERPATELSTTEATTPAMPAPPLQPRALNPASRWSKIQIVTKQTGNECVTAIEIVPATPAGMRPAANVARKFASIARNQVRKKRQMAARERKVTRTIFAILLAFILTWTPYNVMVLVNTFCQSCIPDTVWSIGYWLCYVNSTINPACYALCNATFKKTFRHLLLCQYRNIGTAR

Assay [8] can be described thus: inhibitors of larval lipid processing in zebrafish, primary screen, whole organism, PED6 fluorescence, gall bladder and intestine (AID 686;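 active means a full or partial loss of lipid-probe fluorescence in the fish gall bladder, intestine or both, judged by eye; inactive means no fluorescence loss, or compound toxic to the fish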;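 further: larvae 5 to 7 days old with five fish per well; signal comes from phospholipase A2 cleavage of quenched PED6 carried via bile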). To be noted: Zebrafish larvae PED6 lipid processing, fluorescence scoring; screened at 20 µM (by protocol). In short, it runs like this: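 Incubation: overnight exposure of larvae to compound plus PED6 / Test system: live zebrafish larvae aged 5-7 days, whole organism / Amount: 5 larvae per well / Read-out basis: visual per-well fluorescence inhibition score / Signal: visual fluorescence microscopy scoring of gall bladder, gut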

A short description of assay [9]: loss of swimming-algae plug formation – whole organism, Chlamydomonas reinhardtii, WT vs cilia-less mutant, absorbance, 96-well, primary screen (AID 463189;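 active means inhibition at or above 50% relative to wild type and mutant plate controls; inactive means inhibition below 50%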;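 further: 0% = wild type cc124 cells in DMSO and 100% = ciliumless bld1 mutant cells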). Conditions: Chlamydomonas reinhardtii gravitaxis, OD600 absorbance, 2 days; at 10 µM; stronger effect = higher value.
Where [10] appears, read: measured here: cell density z-score.
[11] abbreviates: measured here: nuclear c-Myc green intensity z-score.
Setting [12] is: measured here: nuclear pErk red intensity z-score, stronger effect = higher value.

`CCSc1nnc(NC(NC(=O)c2ccco2)(C(F)(F)F)C(F)(F)F)s1`: the cell count in [1] came out at 608. Besides, the inhibition in assay [1] was -7.3% (inactive); in assay [2] it was -13.8% (inactive); in assay [4], -7.67% (inactive); in assay [9], -9.53% (inactive). This compound also displayed a nuclei count in [2] of 91.9%. Also, the z-score in assay [3] (setting [10]) was -1.05; in assay [3] (setting [11]), -0.75; in assay [3] (setting [12]), -0.312. Also, the fluorescence slope in assay [5] is -0.483 (inactive); in [7], 0.00455 (inactive). The NADPH fluorescence slope in assay [6] is -3.9e-05 (inactive). The compound was called inactive in assay [8].

As for `C=CCNc1nc(N2CCCCC2)c(C#N)c2c1CN(Cc1ccccc1)CC2`, the cell count in [1] was found to be 504. The inhibition was -15.8% (inactive) in assay [1], -82.3% (inactive) in assay [2], -9.53% (inactive) in assay [4] and 0.584% (inactive) in [9]. Also, the nuclei count in assay [2] is 127%. Besides, the z-score in [3] (setting [10]) was 0.348; in assay [3] (setting [11]), -0.299; in assay [3] (setting [12]) it was -0.89. The values for the fluorescence slope in assay [5] and in [7] were -0.473 (inactive) and 0.00373 (inactive), respectively. Further, the NADPH fluorescence slope in assay [6] is -5.4e-05 (inactive). The compound was classed as inactive in assay [8].

As to `CCOc1ccc(S(=O)(=O)NC(C)(C)C)cc1-c1nc2c(C(C)(C)C)nn(C)c2c(=O)[nH]1`, the cell count in assay [1] was determined as 654. Moreover, the inhibition is -6.1% (inactive) in assay [1], -8.5% (inactive) in assay [2], 31.4% (inactive) in [4] and 88.4% (active) in [9]. The same compound showed a nuclei count in assay [2] of 99.3%. The figures for the z-score in assay [3] (setting [10]), in assay [3] (setting [11]) and in [3] (setting [12]) were 2.17, -1.88 and -0.971, respectively. Moreover, the fluorescence slope in assay [5] was -0.462 (inactive); in assay [7], 0.0055 (inactive). The NADPH fluorescence slope in assay [6] was -5.9e-05 (inactive). Moreover, the compound was called inactive in [8].

Consider `Nc1nc2n(n1)C(c1cccs1)CC(c1ccc(F)cc1)N2` (centres undefined), for which the cell count in assay [1] stood at 385. The inhibition was 5.4% (inactive) in assay [1], -40.7% (inactive) in assay [2], 5.65% (inactive) in assay [4] and 0.994% (inactive) in assay [9]. Further, in [2], the nuclei count was found to be 141%. For the same compound, the z-score was 0.349 in assay [3] (setting [10]), 0.295 in assay [3] (setting [11]) and -0.128 in assay [3] (setting [12]). The fluorescence slope in [5] is -0.436 (inactive); in assay [7], 0.00473 (inactive). Besides, the NADPH fluorescence slope in [6] was -0.000111 (inactive). Moreover, the result in assay [8] was inactive.

Consider `O=C1CC(c2ccco2)CC(O)=C1C=NCCN1CCN(C2CC(=O)N(c3ccccc3)C2=O)CC1` (centres undefined), for which, in assay [1], the cell count amounted to 378. Further, the inhibition was -0.3% (inactive) in assay [1], -133% (inactive) in assay [2], -4.78% (inactive) in [4] and -7.38% (inactive) in assay [9]. Further, the nuclei count in [2] came to 162%. Moreover, the z-score is -1.98 in assay [3] (setting [10]), 0.592 in [3] (setting [11]) and 0.0438 in assay [3] (setting [12]). The fluorescence slope in assay [5] is -0.462 (inactive); in assay [7], 0.00456 (inactive). In assay [6], the NADPH fluorescence slope was -6e-05 (inactive). Besides, the outcome in assay [8] was inactive.

For the compound `O=C(NCCCNCc1ccccc1)/C(=N\O)c1ccccc1`, in [1], the cell count stood at 518. The inhibition is -4.7% (inactive) in [1], -1% (inactive) in assay [2], 15.9% (inactive) in assay [4] and 7.18% (inactive) in assay [9]. Further, the nuclei count in assay [2] turned out to be 164%. Further, the z-score was -0.176 in [3] (setting [10]), 1.16 in [3] (setting [11]) and 0.402 in assay [3] (setting [12]). Further, the fluorescence slope in assay [5] is -0.401 (inactive); in assay [7], 0.00368 (inactive). For the same compound, the NADPH fluorescence slope in assay [6] is -5.4e-05 (inactive). For the same compound, the outcome in [8] was inactive.

Turning to `CCCc1cc(Nc2c(C)n(C)n(-c3ccccc3)c2=O)n2c(nc3ccccc32)c1C#N`, the cell count in assay [1] is 336. For the same compound, the inhibition in assay [1] was -3.4% (inactive); in assay [2], -170% (inactive); in [4], -6.59% (inactive); in assay [9] it was 0.457% (inactive). The compound further showed a nuclei count in assay [2] of 134%. Moreover, the results for the z-score in [3] (setting [10]), in assay [3] (setting [11]) and in [3] (setting [12]) were -1.08, 0.689 and -0.99, respectively. Further, the fluorescence slope was -0.48 (inactive) in assay [5] and 0.00467 (inactive) in [7]. Also, in assay [6], the NADPH fluorescence slope is -2.2e-05 (inactive). Further, the compound was classed as inactive in assay [8].

As to `N#Cc1c(N2CCCCC2)nc(N2CCCCC2)c2c1CCN(Cc1ccccc1)C2`, the cell count in [1] is 606. The inhibition was -3.7% (inactive) in assay [1], -146% (inactive) in assay [2], -4.59% (inactive) in assay [4] and 4.47% (inactive) in assay [9]. This compound also came in with a nuclei count in [2] of 154%. Besides, the z-score in assay [3] (setting [10]) was 0.785; in assay [3] (setting [11]), -0.814; in [3] (setting [12]), 0.622. In addition, the fluorescence slope is -0.431 (inactive) in assay [5] and 0.0046 (inactive) in assay [7]. The NADPH fluorescence slope in assay [6] is -9.2e-05 (inactive). In addition, in assay [8], the compound was called inactive.

As to `N#C/C(C(=O)NCc1ccco1)=C1/SC(Cc2ccc(Cl)cc2)C(=O)N1c1ccccc1` (centres undefined), the cell count in [1] turned out to be 633. Besides, the inhibition in assay [1] is -0.2% (inactive); in assay [2], -35.3% (inactive); in assay [4] it was -9.53% (inactive); in assay [9], 2.21% (inactive). For the same compound, in assay [2], the nuclei count is 104%. The z-score was 0.196 in [3] (setting [10]), -0.248 in assay [3] (setting [11]) and -0.52 in [3] (setting [12]). Moreover, the fluorescence slope in assay [5] is -0.428 (inactive); in [7] it was 0.00683 (inactive). For the same compound, the NADPH fluorescence slope in assay [6] was -5.4e-05 (inactive). For the same compound, the result in assay [8] was inactive.

`CCCCCOc1ccccc1C(=O)NCC(=O)O`: in assay [1], the cell count came out at 376. Also, the inhibition in assay [1] is -5% (inactive); in assay [2], -55.5% (inactive); in assay [4] it was -0.584% (inactive); in assay [9], -2.86% (inactive). In assay [2], this compound yielded a nuclei count of 169%. Moreover, the results for the z-score in assay [3] (setting [10]), in [3] (setting [11]) and in assay [3] (setting [12]) were 0.663, -0.72 and -0.603, respectively. Moreover, the values for the fluorescence slope in assay [5] and in assay [7] were -0.438 (inactive) and 0.00543 (inactive), respectively. The NADPH fluorescence slope in [6] was -9.1e-05 (inactive). Besides, the outcome in [8] was inactive.

`COC(=O)C(C)Sc1nc2c(c(=O)n(C)c(=O)n2C)n1CCC(C)C` (centres undefined): the cell count in [1] came to 630. Also, the inhibition in assay [1] is 0.3% (inactive); in assay [2] it was -5.5% (inactive); in assay [4], 3.42% (inactive); in [9], 4.36% (inactive). The compound also registered a nuclei count in [2] of 179%. The values for the z-score in assay [3] (setting [10]), in assay [3] (setting [11]) and in assay [3] (setting [12]) were 0.304, -0.191 and -1.37, respectively. Further, the fluorescence slope was -0.42 (inactive) in [5] and 0.00499 (inactive) in [7]. Moreover, the NADPH fluorescence slope in assay [6] was -1.8e-05 (inactive). The result in [8] was inactive.

Regarding `CCOC(=O)/C=c1\s/c(=C(\C#N)C(=O)OCC)n(-c2ccccc2)c1=O`, the cell count in assay [1] came out at 653. In addition, the inhibition in assay [1] was -4.6% (inactive); in assay [2] it was -12% (inactive); in assay [4], 1.42% (inactive); in assay [9], -7.74% (inactive). In assay [2], this compound registered a nuclei count of 151%. Further, the z-score was -0.465 in assay [3] (setting [10]), -0.678 in [3] (setting [11]) and -0.157 in assay [3] (setting [12]). For the same compound, the fluorescence slope in [5] is -0.359 (inactive); in assay [7], 0.00573 (inactive). In addition, the NADPH fluorescence slope in assay [6] was -6.6e-07 (inactive). The outcome in assay [8] was inactive.

In the case of `CC12CN3CC(=O)N4CC5(C)CN(CC(C)(C4)C5=O)C(=O)CN(C1)CC(C)(C3)C2=O`, the cell count in assay [1] is 523. Further, the inhibition is -11.2% (inactive) in assay [1], -128% (inactive) in assay [2], 1.42% (inactive) in assay [4] and 6.7% (inactive) in assay [9]. The compound also returned a nuclei count in [2] of 144%. Besides, the z-score in assay [3] (setting [10]) was 0.984; in assay [3] (setting [11]), -0.638; in assay [3] (setting [12]), -0.379. Further, the values for the fluorescence slope in assay [5] and in [7] were -0.485 (inactive) and 0.00461 (inactive), respectively. Moreover, the NADPH fluorescence slope in assay [6] was -0.000104 (inactive). In assay [8], the call was inactive.
